Results on four molecules are retold here after ChEMBL document CHEMBL1143367, “Therapeutic index of gramicidin S is strongly modulated by D-phenylalanine analogues at the beta-turn” (J Med Chem, 2009).

*1 amine or outer side, *2 acyl side, *3 side chain or, on linkers, in order; H or OH if unused. Where a SMILES comes first, the peptide text is derived from it. [ ]: non-standard residue; d: D form. X1 = O=C([C@H](N[*:1])C1c2ccccc2-c2ccccc21)[*:2]; d1Nal = N[C@H](Cc1cccc2ccccc12)C(=O)O; d2Nal = N[C@H](Cc1ccc2ccccc2c1)C(=O)O; dTic = O=C(O)[C@H]1Cc2ccccc2CN1; Orn = NCCC[C@H](N)C(=O)O

Holding throughout (conditions): defibrinated sheep red blood cells, read-out: TI
Data set [1] can be described thus: Therapeutic index, ratio of HC50 for defibrinated sheep RBC to MIC50 for colistin-resistant Acinetobacter baumannii 19606R. The method, boiled down: (§1)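 TI is HC50/MIC50. For HC50, defibrinated sheep erythrocytes were washed in Hank's medium with 20 mM glucose (pH 7.2), held at 2 × 10^7 cells/mL, and incubated 4 h at 37 °C with peptide in triplicate. After centrifugation, hemoglobin release was read at 550 nm.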

Data set [2] can be described thus: Therapeutic index, ratio of HC50 for defibrinated sheep RBC to MIC50 for Staphylococcus aureus CECT 240. The method, boiled down: as §1
Data set [3] in a line: Therapeutic index, ratio of HC50 for defibrinated sheep RBC to MIC50 for Listeria monocytogenes CECT 4032. The method, boiled down: as §1

`CC(C)C[C@@H]1NC(=O)[C@H](CCCN)NC(=O)[C@H](C(C)C)NC(=O)[C@@H]2CCCN2C(=O)[C@@H](C2c3ccccc3-c3ccccc32)NC(=O)[C@H](CC(C)C)NC(=O)[C@H](CCCN)NC(=O)[C@H](C(C)C)NC(=O)[C@@H]2CCCN2C(=O)[C@@H](C2c3ccccc3-c3ccccc32)NC1=O` (cyclo(L[X1]PV[Orn]L[X1]PV[Orn])): the selectivity ratio in data set [1] was > 0.1.
In the case of `CC(C)C[C@@H]1NC(=O)[C@H](CCCN)NC(=O)[C@H](C(C)C)NC(=O)[C@@H]2CCCN2C(=O)[C@@H](Cc2cccc3ccccc23)NC(=O)[C@H](CC(C)C)NC(=O)[C@H](CCCN)NC(=O)[C@H](C(C)C)NC(=O)[C@@H]2CCCN2C(=O)[C@@H](Cc2cccc3ccccc23)NC1=O` (cyclo(L[d1Nal]PV[Orn]L[d1Nal]PV[Orn])), the selectivity ratio in data set [1] is > 0.1.
`CC(C)C[C@@H]1NC(=O)[C@H](CCCN)NC(=O)[C@H](C(C)C)NC(=O)[C@@H]2CCCN2C(=O)[C@@H](Cc2ccc3ccccc3c2)NC(=O)[C@H](CC(C)C)NC(=O)[C@H](CCCN)NC(=O)[C@H](C(C)C)NC(=O)[C@@H]2CCCN2C(=O)[C@@H](Cc2ccc3ccccc3c2)NC1=O` (cyclo(L[d2Nal]PV[Orn]L[d2Nal]PV[Orn])): the selectivity ratio in data set [1] was > 0.2.
Turning to `CC(C)C[C@@H]1NC(=O)[C@H](CCCN)NC(=O)[C@H](C(C)C)NC(=O)[C@@H]2CCCN2C(=O)[C@H]2Cc3ccccc3CN2C(=O)[C@H](CC(C)C)NC(=O)[C@H](CCCN)NC(=O)[C@H](C(C)C)NC(=O)[C@@H]2CCCN2C(=O)[C@H]2Cc3ccccc3CN2C1=O` (cyclo(L[dTic]PV[Orn]L[dTic]PV[Orn])), the values for the selectivity ratio in data set [2] and in data set [3] were > 10.2 and > 6, respectively.
